Results reported in ChEMBL document CHEMBL1146308 (Bioorg Med Chem, 2007).
Calls of active or inactive are those of the source. The rule behind the calls is not given here.

Tests used:
Acetylcholinesterase = target: T1, Acetylcholinesterase (Rattus norvegicus, UniProt P37136); assay: Inhibition of AChE in rat cortex […]
T1 sequence (P37136 whole entry): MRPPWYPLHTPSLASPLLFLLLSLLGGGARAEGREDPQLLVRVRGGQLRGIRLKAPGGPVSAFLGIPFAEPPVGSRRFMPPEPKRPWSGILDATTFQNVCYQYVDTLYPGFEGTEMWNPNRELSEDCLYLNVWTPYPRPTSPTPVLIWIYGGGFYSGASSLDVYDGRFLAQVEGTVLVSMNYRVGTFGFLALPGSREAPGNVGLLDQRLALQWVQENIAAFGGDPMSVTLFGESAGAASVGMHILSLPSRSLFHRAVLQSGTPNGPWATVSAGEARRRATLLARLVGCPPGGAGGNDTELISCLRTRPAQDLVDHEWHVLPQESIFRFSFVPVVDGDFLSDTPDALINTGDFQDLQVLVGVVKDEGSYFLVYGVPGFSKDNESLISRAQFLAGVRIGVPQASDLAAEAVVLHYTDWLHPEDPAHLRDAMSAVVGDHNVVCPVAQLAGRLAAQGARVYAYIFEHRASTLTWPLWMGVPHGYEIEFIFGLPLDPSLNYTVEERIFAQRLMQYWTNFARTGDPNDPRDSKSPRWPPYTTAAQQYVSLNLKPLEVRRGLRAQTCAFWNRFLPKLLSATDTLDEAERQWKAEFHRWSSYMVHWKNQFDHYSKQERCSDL

Rattus norvegicus = organism: Rattus norvegicus; assay: Selectivity ratio of IC50 for rat BuChE to rat IC50 for AchE
Procedure, shortened: (§1)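 Modified Ellman colorimetric cholinesterase assay. The AChE source was rat cortex homogenate and the BuChE source was rat serum. Inhibition was measured against each enzyme, and selectivity was taken as the BuChE IC50 over the AChE IC50.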

Butyrylcholinesterase = Butyrylcholinesterase (Rattus norvegicus, UniProt Q9JKC1); assay: Inhibition of BuChE in rat serum; type: cell-free; procedure, shortened: as §1
Sequence of Butyrylcholinesterase (Q9JKC1 whole entry): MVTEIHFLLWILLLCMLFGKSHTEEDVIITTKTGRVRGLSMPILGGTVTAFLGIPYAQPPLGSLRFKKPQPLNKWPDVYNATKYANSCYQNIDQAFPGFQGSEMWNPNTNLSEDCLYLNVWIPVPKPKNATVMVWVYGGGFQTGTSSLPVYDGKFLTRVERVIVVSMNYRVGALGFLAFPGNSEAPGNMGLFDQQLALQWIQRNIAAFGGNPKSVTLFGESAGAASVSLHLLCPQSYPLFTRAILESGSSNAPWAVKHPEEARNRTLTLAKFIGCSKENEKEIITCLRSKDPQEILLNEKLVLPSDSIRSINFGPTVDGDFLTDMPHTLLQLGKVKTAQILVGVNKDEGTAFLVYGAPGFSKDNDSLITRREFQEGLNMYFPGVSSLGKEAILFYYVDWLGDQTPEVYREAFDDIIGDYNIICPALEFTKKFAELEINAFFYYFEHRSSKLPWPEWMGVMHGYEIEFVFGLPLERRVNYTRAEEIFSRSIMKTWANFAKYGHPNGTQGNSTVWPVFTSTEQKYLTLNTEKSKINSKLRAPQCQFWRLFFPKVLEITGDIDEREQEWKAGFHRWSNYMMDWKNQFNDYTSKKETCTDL

PC-12 [1] = assay: Reduction of amyloid beta peptide-induced cytotoxicity in PC12 cells; type: functional, cell-based; settings: Rattus norvegicus
PC-12 [2] = assay: Inhibition of amyloid beta peptide-induced redox disequilibrium assessed as increase in GSHPx activity in PC12 cells; type: functional, cell-based; settings: Rattus norvegicus
PC-12 [3] = assay: Inhibition of amyloid beta peptide-induced redox disequilibrium assessed as decrease in SOD activity in PC12 cells; type: functional, cell-based; settings: Rattus norvegicus
PC-12 [4] = assay: Inhibition of amyloid beta peptide-induced redox disequilibrium assessed as decrease in MDA level in PC12 cells; type: functional, cell-based; settings: Rattus norvegicus
Mus musculus = organism: Mus musculus; assay: Neuroprotection against scopolamine-induced spartial performance deficits in mouse by water maze test; type: functional, organism-based
PC-12 [5] = assay: Inhibition of staurosporine-induced apoptosis in PC12 cells; type: functional, cell-based; settings: Rattus norvegicus

| Compound | IC50 (Acetylcholinesterase) [nM] | Ratio IC50 (Rattus norvegicus) | also measured |
| --- | --- | --- | --- |
| CC1=C[C@H]2Cc3[nH]c(=O)ccc3[C@@]3(C1)[C@@H]2CCCN3CCCN(C)CCCCCCN(C)CCCN1CCC[C@@H]2[C@H]3C=C(C)C[C@]21c1ccc(=O)[nH]c1C3 | 33.6 | – | – |
| CC1=C[C@H]2Cc3[nH]c(=O)ccc3[C@@]3(C1)[C@@H]2CCCN3CCN(C)CCCN(C)CCN1CCC[C@@H]2[C@H]3C=C(C)C[C@]21c1ccc(=O)[nH]c1C3 | 416 | – | – |
| CC1=C[C@H]2Cc3[nH]c(=O)ccc3[C@@]3(C1)[C@@H]2CCCN3C(=O)CN(C)CCCCCCCCCCCCN(C)CC(=O)N1CCC[C@@H]2[C@H]3C=C(C)C[C@]21c1ccc(=O)[nH]c1C3 | 53.4 | – | – |
| CC1=C[C@H]2Cc3[nH]c(=O)ccc3[C@@]3(C1)[C@@H]2CCCN3C(=O)CCN1CCCN(CCC(=O)N2CCC[C@@H]3[C@H]4C=C(C)C[C@]32c2ccc(=O)[nH]c2C4)CC1 | 179 | – | – |
| CC1=C[C@H]2Cc3[nH]c(=O)ccc3[C@@]3(C1)[C@@H]2CCCN3C(=O)CN(C)CCCCCCCCCCN(C)Cc1ccncc1 | 50 | – | – |
| CC1=C[C@H]2Cc3[nH]c(=O)ccc3[C@@]3(C1)[C@@H]2CCCN3CCCN(C)CCCCCCCCN(C)CCCN1CCC[C@@H]2[C@H]3C=C(C)C[C@]21c1ccc(=O)[nH]c1C3 | 40.6 | – | – |
| CC1=C[C@H]2Cc3[nH]c(=O)ccc3[C@@]3(C1)[C@@H]2CCCN3C(=O)CN(C)CCN(C)CC(=O)N1CCC[C@@H]2[C@H]3C=C(C)C[C@]21c1ccc(=O)[nH]c1C3 | 1020 | – | – |
| CC1=C[C@H]2Cc3[nH]c(=O)ccc3[C@@]3(C1)[C@@H]2CCCN3CCCN1CCCN(CCCN2CCC[C@@H]3[C@H]4C=C(C)C[C@]32c2ccc(=O)[nH]c2C4)CC1 | 332 | – | – |
| CCCN(CC(=O)N1CCC[C@@H]2[C@H]3C=C(C)C[C@]21c1ccc(=O)[nH]c1C3)CC(=O)n1c2c(ccc1=O)[C@@]13CC(C)=C[C@@H](C2)[C@H]1CCCN3 | 157 | – | – |
| CC1=C[C@H]2Cc3[nH]c(=O)ccc3[C@@]3(C1)[C@@H]2CCCN3C(=O)CN(C)CCCCCCN(C)CC(=O)N1CCC[C@@H]2[C@H]3C=C(C)C[C@]21c1ccc(=O)[nH]c1C3 | 76.2 | 846 | IC50 (Butyrylcholinesterase): 64500 nM |
| CC1=C[C@H]2Cc3[nH]c(=O)ccc3[C@@]3(C1)[C@@H]2CCCN3CCN(C)CCCCCCCCN(C)CCN1CCC[C@@H]2[C@H]3C=C(C)C[C@]21c1ccc(=O)[nH]c1C3 | 20.1 | – | – |
| CC1=C[C@H]2Cc3[nH]c(=O)ccc3[C@@]3(C1)[C@@H]2CCCN3C(=O)CN(C)CCCN(C)CC(=O)N1CCC[C@@H]2[C@H]3C=C(C)C[C@]21c1ccc(=O)[nH]c1C3 | 471 | 127 | IC50 (Butyrylcholinesterase): 60000 nM |
| CC1=C[C@H]2Cc3[nH]c(=O)ccc3[C@@]3(C1)[C@@H]2CCCN3C(=O)CN(C)CCCCCCCCCCN(C)Cc1cccc2ccccc12 | 121 | – | – |
| CC1=C[C@H]2Cc3[nH]c(=O)ccc3[C@@]3(C1)[C@@H]2CCCN3C(=O)CN(C)CCCCCCCCCCN(C)Cc1cccnc1 | – | – | IC50 (Butyrylcholinesterase): 12900 nM |
| CC1=C[C@H]2Cc3[nH]c(=O)ccc3[C@@]3(C1)[C@@H]2CCCN3C(=O)CN(C)CCCCCCCCCCCCN(C)Cc1ccc(F)cc1 | 309 | – | – |
| CC1=C[C@H]2Cc3[nH]c(=O)ccc3[C@@]3(C1)[C@@H]2CCCN3C(=O)CN(CC(=O)N1CCC[C@@H]2[C@H]3C=C(C)C[C@]21c1ccc(=O)[nH]c1C3)C1CC1 | 1000 | – | – |
| CC1=C[C@H]2Cc3[nH]c(=O)ccc3[C@@]3(C1)[C@@H]2CCCN3C(=O)CCN(C)CCCCCCCCCCCCN(C)CCC(=O)N1CCC[C@@H]2[C@H]3C=C(C)C[C@]21c1ccc(=O)[nH]c1C3 | 23.1 | 3830 | IC50 (Butyrylcholinesterase): 88400 nM |
| CC1=C[C@H]2Cc3[nH]c(=O)ccc3[C@@]3(C1)[C@@H]2CCCN3CCN(CCN1CCC[C@@H]2[C@H]3C=C(C)C[C@]21c1ccc(=O)[nH]c1C3)C1CC1 | 695 | – | – |
| CC1=C[C@H]2Cc3[nH]c(=O)ccc3[C@@]3(C1)[C@@H]2CCCN3C(=O)CN(C)CCCCCCCCN(C)CC(=O)N1CCC[C@@H]2[C@H]3C=C(C)C[C@]21c1ccc(=O)[nH]c1C3 | 50.8 | 1290 | IC50 (Butyrylcholinesterase): 65400 nM |
| CC1=C[C@H]2Cc3[nH]c(=O)ccc3[C@@]3(C1)[C@@H]2CCCN3CCN1CCCN(CCN2CCC[C@@H]3[C@H]4C=C(C)C[C@]32c2ccc(=O)[nH]c2C4)CC1 | – | 573 | – |
| CC1=C[C@H]2Cc3[nH]c(=O)ccc3[C@@]3(C1)[C@@H]2CCCN3C(=O)CN1CCN(CC(=O)N2CCC[C@@H]3[C@H]4C=C(C)C[C@]32c2ccc(=O)[nH]c2C4)CC1 | – | > 157 | – |

| Compound | IC50 (Acetylcholinesterase) [nM] | Ratio IC50 (Rattus norvegicus) | also measured |
| --- | --- | --- | --- |
| CC1=C[C@H]2Cc3[nH]c(=O)ccc3[C@@]3(C1)[C@@H]2CCCN3C(=O)CCN(C)CCCCCCN(C)CCC(=O)N1CCC[C@@H]2[C@H]3C=C(C)C[C@]21c1ccc(=O)[nH]c1C3 | 35.9 | 1890 | IC50 (Butyrylcholinesterase): 67900 nM |
| CC1=C[C@H]2Cc3[nH]c(=O)ccc3[C@@]3(C1)[C@@H]2CCCN3C(=O)CCN1CCN(CCC(=O)N2CCC[C@@H]3[C@H]4C=C(C)C[C@]32c2ccc(=O)[nH]c2C4)CC1 | 170 | – | – |
| CC1=C[C@H]2Cc3[nH]c(=O)ccc3[C@@]3(C1)[C@@H]2CCCN3CCN(C)CCCCCCN(C)CCN1CCC[C@@H]2[C@H]3C=C(C)C[C@]21c1ccc(=O)[nH]c1C3 | 78.4 | – | – |
| CC1=C[C@H]2Cc3[nH]c(=O)ccc3[C@@]3(C1)[C@@H]2CCCN3CCCN1CCN(CCCN2CCC[C@@H]3[C@H]4C=C(C)C[C@]32c2ccc(=O)[nH]c2C4)CC1 | 202 | – | – |
| CC1=C[C@H]2Cc3[nH]c(=O)ccc3[C@@]3(C1)[C@@H]2CCCN3C(=O)CN(C)CCCCCCCCCCN(C)Cc1ccccn1 | 42 | – | – |
| CC1=C[C@H]2Cc3[nH]c(=O)ccc3[C@@]3(C1)[C@@H]2CCCN3CCN(C)CCN(C)CCN1CCC[C@@H]2[C@H]3C=C(C)C[C@]21c1ccc(=O)[nH]c1C3 | 3480 | – | – |
| CC1=C[C@H]2Cc3[nH]c(=O)ccc3[C@@]3(C1)[C@@H]2CCCN3C(=O)CN(C)CCCCCCCCN(C)Cc1ccccn1 | 41.2 | – | – |
| COc1ccccc1CN(C)CCCCCCCCCCN(C)CC(=O)N1CCC[C@@H]2[C@H]3C=C(C)C[C@]21c1ccc(=O)[nH]c1C3 | 21.1 | 410 | IC50 (Butyrylcholinesterase): 8650 nM |
| CC1=C[C@H]2Cc3[nH]c(=O)ccc3[C@@]3(C1)[C@@H]2CCCN3C(=O)CN(C)CCCCCCCCCCN(C)Cc1ccc(F)cc1 | 52 | 67 | IC50 (Butyrylcholinesterase): 3480 nM |
| COc1ccccc1CN(C)CCCCCCCCCCCCN(C)CC(=O)N1CCC[C@@H]2[C@H]3C=C(C)C[C@]21c1ccc(=O)[nH]c1C3 | 62.2 | – | – |
| CC1=C[C@H]2Cc3[nH]c(=O)ccc3[C@@]3(C1)[C@@H]2CCCN3CCN1CCN(CN2CCC[C@@H]3[C@H]4C=C(C)C[C@]32c2ccc(=O)[nH]c2C4)CC1 | 407 | 472 | IC50 (Butyrylcholinesterase): 192000 nM |
| CC1=C[C@H]2Cc3[nH]c(=O)ccc3[C@@]3(C1)[C@@H]2CCCN3C(=O)CN(C)CCCCCCCCCCCCN(C)Cc1ccccn1 | 65.8 | – | – |
| CC1=C[C@H]2Cc3[nH]c(=O)ccc3[C@@]3(C1)[C@@H]2CCCN3C(=O)CN1CCCN(CC(=O)N2CCC[C@@H]3[C@H]4C=C(C)C[C@]32c2ccc(=O)[nH]c2C4)CC1 | 204 | 838 | – |
| CC1=C[C@H]2Cc3[nH]c(=O)ccc3[C@@]3(C1)[C@@H]2CCCN3C(=O)CN(C)CCCCCCN(C)Cc1cccc2ccccc12 | 124 | – | – |
| CCCN(CCN1CCC[C@@H]2[C@H]3C=C(C)C[C@]21c1ccc(=O)[nH]c1C3)CCN1CCC[C@@H]2[C@H]3C=C(C)C[C@]21c1ccc(=O)[nH]c1C3 | 1010 | – | – |
| CC1=C[C@H]2Cc3[nH]c(=O)ccc3[C@@]3(C1)[C@@H]2CCCN3C(=O)CCN(C)CCCCCCCCCCN(C)CCC(=O)N1CCC[C@@H]2[C@H]3C=C(C)C[C@]21c1ccc(=O)[nH]c1C3 | 11.8 | 5510 | Activity (PC-12 [1]): Active; Activity (PC-12 [2]): Active; Activity (PC-12 [3]): Active; Activity (PC-12 [4]): Active; Activity (Mus musculus): Active; Activity (PC-12 [5]): Active; IC50 (Butyrylcholinesterase): 65000 nM |
| CC1=C[C@H]2Cc3[nH]c(=O)ccc3[C@@]3(C1)[C@@H]2CCCN3C(=O)CN(C)CCCCCCCCN(C)Cc1ccc(F)cc1 | 56.5 | – | – |
| CC1=C[C@H]2Cc3[nH]c(=O)ccc3[C@@]3(C1)[C@@H]2CCCN3CCCN(C)CCCCCCCCCCN(C)CCCN1CCC[C@@H]2[C@H]3C=C(C)C[C@]21c1ccc(=O)[nH]c1C3 | 26.2 | – | – |
| CC1=C[C@H]2Cc3[nH]c(=O)ccc3[C@@]3(C1)[C@@H]2CCCN3C(=O)CCN(C)CCCCCCCCN(C)CCC(=O)N1CCC[C@@H]2[C@H]3C=C(C)C[C@]21c1ccc(=O)[nH]c1C3 | 18.5 | 3400 | IC50 (Butyrylcholinesterase): 63000 nM |
| CC1=C[C@H]2Cc3[nH]c(=O)ccc3[C@]3(C1)NCCC[C@H]23 | – | 12 | – |
